In the library only some 1.4% were active in any assay of this set; here they are far more common.
APOBEC3A inh: blocks human APOBEC3A ssDNA deamination; AID 493011; hit rate 0.41% among 330,000; inhibition, % at 20 µM; recombinant A3A, FAM/TAMRA ssDNA deamination fluorescence;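 active = at least 40% inhibition at 20 µM here, with at most 30% in a related deaminase screen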
CXCR6 block: blocks human CXCR6 beta-arrestin recruitment. CHO-K1 PathHunter CXCR6 beta-arrestin, luminescence. inhibition, % at 20 µM. hit rate 0.36% among 360,000; in the data active = inhibition above about 34%, passing the limit was not always enough;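 also: antagonist mode with CXCL16 agonist at 10 nM final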
CCR6 antagonist: blocks CCL20-driven beta-arrestin recruitment at human CCR6. P51684. CHO-K1 CCR6 PathHunter beta-arrestin, luminescence, CCL20-stimulated. inhibition, % at 20 µM. hit rate 0.49% among 340,000;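 active = compounds whose inhibition of the agonist-driven luminescence signal at 20 µM reaches about 50%, limit read from the data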;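 also: cells stimulated with CCL20 at 14 nM final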
A3G deaminase: blocks human APOBEC3G single-stranded DNA deamination; recombinant A3G, ssDNA deamination FAM/TAMRA fluorescence; inhibition, % at 20 µM; hit rate 0.28% among 330,000; AID 493012;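 active = inhibition of at least 40% at 20 µM, with no more than 30% in the related APOBEC3A deaminase screen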
APJ ag: APJ receptor agonism; activation, % at 20 µM; P35414; CHO-K1 APJ PathHunter beta-arrestin, luminescence; 0% DMSO wells, 100% apelin; AID 2520; hit rate 0.11% among 330,000;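 active = activation more than six SD over the plate average, tested at 20 µM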
Target sequence (P35414 whole entry, looked up): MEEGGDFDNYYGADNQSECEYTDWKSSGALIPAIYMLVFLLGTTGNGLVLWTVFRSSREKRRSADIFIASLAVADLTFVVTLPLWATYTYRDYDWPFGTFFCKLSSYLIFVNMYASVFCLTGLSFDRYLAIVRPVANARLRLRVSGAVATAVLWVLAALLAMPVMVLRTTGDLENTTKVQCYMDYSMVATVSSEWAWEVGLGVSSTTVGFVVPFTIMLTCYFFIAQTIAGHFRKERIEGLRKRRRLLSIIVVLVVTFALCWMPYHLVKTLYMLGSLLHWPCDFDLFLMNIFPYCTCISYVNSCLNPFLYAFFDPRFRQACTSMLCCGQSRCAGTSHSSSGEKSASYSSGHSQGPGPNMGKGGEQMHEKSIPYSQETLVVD
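system = engineered CHO-K1 APJ arrestin reporter cells | input = 1000 cells per well | timing = overnight seeding, 90 min compound at 25 °C, 1 h detection | measured by = enzyme-fragment complementation luminescence | read-out = beta-arrestin recruitment to APJ as agonist activity, luminescent signal | control set = negative DMSO alone, positive Apelin-13 at 10 nM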
APJ antag: blocks the human apelin receptor APJ; P35414; CHO-K1 APJ beta-arrestin complementation, luminescence; inhibition, % at 20 µM; hit rate 0.32% among 330,000; AID 2521;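 active = inhibition above about 40% at 20 µM, limit read from the data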;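 also: cells challenged with 10 nM apelin-13 agonist together with compound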
APOBEC3A confirm: confirmation of human APOBEC3A DNA deaminase inhibitors; recombinant A3A, ssDNA deaminase UDG fluorescence assay; inhibition, % at 20 µM; AID 493151; shares compounds with APOBEC3A inh; hit rate 63% among 1,400;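 active = inhibition reaching a set limit, 80% of the first screen's cutoff, at 20 µM in any replicate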
UDG ctr A3A: inhibits UDG, flagging false APOBEC3A inhibitors. shares compounds with APOBEC3A inh. UDG counterscreen, FAM/TAMRA uracil oligo fluorescence. inhibition, % at 20 µM. 1,000 tested, under 10 active. AID 504714; call rule not given here
Large screens that a line does not name were inactive (follow-up assays come after a bar, where shown).

COc1ccc(C(=O)C[N+]2(C)CCOCC2)cc1	APOBEC3A inh 64.2 | APOBEC3A confirm 67.0 | UDG ctr A3A inactive
Cc1ccc2c(c1)S/C(=C/c1ccc[n+](CCO)c1)N2C	APOBEC3A inh 56 | APOBEC3A confirm 88 | UDG ctr A3A inactive
CC(C)c1csc(CN2CCCC(CNC(=O)c3cccc4ccccc34)C2)n1 (stereo unspecified)	none
C/C=C/C=C/C(=O)N1CC2(CC(c3cccc(NC(=O)/C=C/C)c3)=NO2)C[C@@H]1C(N)=O (stereo partly specified)	none
Cc1ccccc1NC(=O)CSc1ccsc1[N+](=O)[O-]	APOBEC3A inh 48 | APOBEC3A confirm 42
CCn1c(-c2ccco2)n[nH]c1=S	none
CCCCn1c(N)c(N(CC(C)C)C(=O)COC(=O)c2ccccc2NCCO)c(=O)[nH]c1=O	APOBEC3A inh 41 | APOBEC3A confirm inactive
COc1ccc(NC2CCCN(C(=O)c3ccc4[nH]c(C)c(C)c4c3)C2)cc1OC (stereo unspecified)	none
Cc1ccc(N=Nc2[nH]c3ccccc3c2O)cc1	APOBEC3A inh 63 | APOBEC3A confirm 59 | UDG ctr A3A inactive
CN(CC(=O)Nc1ccc(Cl)c(Cl)c1)C(=O)CNC(=O)Cc1ccccc1	none
O=C(COc1ccccc1Cl)N1CCN(c2ccccn2)CC1	APOBEC3A inh 42 | APOBEC3A confirm inactive
CCCCCCNCC(=O)N1CCC(Cc2ccccc2)CC1	none
CN1CCN(CC(=O)Nc2sc3c(c2C(=O)Nc2ccccc2)CCCC3)CC1	APOBEC3A inh 57 | APOBEC3A confirm 43 | UDG ctr A3A inactive
Cc1cccc(NC(=S)NNc2cccc(Cl)c2)c1	none
COc1cc(NS(=O)(=O)c2ccc(NC(=S)NC(=O)/C=C/c3ccco3)cc2)ncn1	APOBEC3A inh 55 | APOBEC3A confirm 73 | UDG ctr A3A inactive
C[N+](C)(C)CCOC(=O)C1(c2ccccc2)CCCC1	APOBEC3A inh 60 | APOBEC3A confirm 76 | UDG ctr A3A inactive
CCOc1ccc(OCCCC(=O)N2CCN(S(=O)(=O)c3ccc(Cl)cc3)CC2)cc1	APOBEC3A inh 70 | APOBEC3A confirm 77 | UDG ctr A3A inactive
N#C/C(=C/c1cccn1-c1cccc(C(=O)O)c1)c1ccc(Cl)cc1	APOBEC3A inh 70.1 | APOBEC3A confirm 64.5
C[N+]1(CCOC(=O)C2(c3ccccc3)CCCC2)CCCCC1	APOBEC3A inh 64.0 | APOBEC3A confirm 63.3 | UDG ctr A3A inactive
COc1ccc(C(=O)NC(C(=O)NCc2ccccn2)C(C)C)cc1 (stereo unspecified)	none
Cc1ccc(Cl)c(OCC(=O)Nc2cccnc2)c1	APOBEC3A inh 44.0 | APOBEC3A confirm inactive
O=C(Cc1cccs1)Nc1ccc(S(=O)(=O)Nc2ncccn2)cc1	none
Cc1ccc(C2(C)NC(=O)N(CC(=O)NCc3ccccc3Cl)C2=O)cc1 (stereo unspecified)	none
CCOC(=O)c1c(O)cc(C)[nH]c1=O	none
COCCn1c(SCC(=O)Nc2ccc(F)cc2)nc2c(c1=O)SCC2	none (no result: APOBEC3A inh, CCR6 antagonist, A3G deaminase, APJ ag, APJ antag)
O=C(c1cc(COc2ccc(F)cc2Cl)on1)N1CCN(c2cnccn2)CC1	none
COc1nc(Cl)cn(-c2ccc(C)cc2)c1=O	none
COc1ccccc1N(CC(=O)Nc1ccc2c(c1)OCO2)S(=O)(=O)c1ccccc1	APOBEC3A inh 49 | APOBEC3A confirm 64 | UDG ctr A3A inactive
CCCn1nc(C(=O)Nc2cc(OCC)c(N3CCOCC3)cc2OCC)c2ccccc2c1=O	none (no result: APOBEC3A inh, A3G deaminase, APJ ag, APJ antag)
COc1ccc(/C=C2\SC(c3ccc(C)cc3)=NC2=O)cc1OC	none
Cc1cccc(NC(=O)CSc2ccc(C(N)=O)cc2[N+](=O)[O-])c1C	APOBEC3A inh 44 | APOBEC3A confirm inactive
C=CCn1c(SCC(=O)NC2CCCC2)nc2c([nH]c3ccccc32)c1=O	none
Cc1c(Cl)cccc1NC(=O)CNC(=O)c1ccc2c(c1)OCCO2	APOBEC3A inh 51 | APOBEC3A confirm 41 | UDG ctr A3A inactive
CS/C(N)=N/N=C/c1c(O)ccc2ccccc12	APOBEC3A inh 58.1 | APOBEC3A confirm inactive

Screens: PubChem, Sanford-Burnham Center for Chemical Genomics
